Activity calls are given as the source filed them. The rule behind the calls is not given here.
Experiments:
[1] = Inhibition of IL-6-induced cell adhesion in human U937 cells assessed as reduction in cell adhesion to HT-29 cells at 1 uM relative to control; format: functional; details: U-937
[2] = Inhibition of TNF-alpha-induced cell adhesion in human U937 cells assessed as reduction in cell adhesion to HT-29 cells at 1 uM relative to control; format: functional; details: U-937
[3] = Inhibition of TNF-alpha-induced cell adhesion in human U937 cells assessed as reduction in cell adhesion to HT-29 cells at 1000 uM relative to control; format: functional; details: U-937
[4] = Inhibition of IL-6-induced cell adhesion in human U937 cells assessed as reduction in cell adhesion to HT-29 cells at 1000 uM relative to control; format: functional; details: U-937
Rattus norvegicus [5] = assay: Anti-colitis activity against TNBS-induced rat model of colitis assessed as increase in body weight administered po for 5 days and measured on day 5; format: functional, organism-based; details: dose 1-10 mg/kg, time 5.0 day
Procedure, shortened: (§1)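 Rat colitis induced by rectal TNBS. Test agents given orally once daily for 5 days. Read-outs are body weight, colon appearance (congestion, adhesion), and colon tissue weight/length. MPO in colon tissue was measured with an MPO assay kit. Groups were compared against mock control and vehicle-treated TNBS animals, with P < 0.05 taken as significant.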

Rattus norvegicus [6] = assay: Anti-colitis activity against TNBS-induced rat model of colitis assessed as decrease in MPO level in colon at 1 to 10 mg/kg, po administered for 5 days and measured on day 5; format: functional, organism-based; details: dose 1-10 mg/kg, time 5.0 day; procedure, shortened: as §1
Rattus norvegicus [7] = assay: Anti-colitis activity against TNBS-induced rat model of colitis assessed as increase in colon weight at 1 to 10 mg/kg, po administered for 5 days and measured on day 5; format: functional, organism-based; details: dose 1-10 mg/kg, time 5.0 day; procedure, shortened: as §1
Rattus norvegicus [8] = assay: Anti-colitis activity against TNBS-induced rat model of colitis assessed as decrease in congestion at 1 to 10 mg/kg, po administered for 5 days and measured on day 5; format: functional, organism-based; details: dose 1-10 mg/kg, time 5.0 day; procedure, shortened: as §1
Rattus norvegicus [9] = assay: Anti-colitis activity against TNBS-induced rat model of colitis assessed as decrease in adhesion at 1 to 10 mg/kg, po administered for 5 days and measured on day 5; format: functional, organism-based; details: dose 1-10 mg/kg, time 5.0 day; procedure, shortened: as §1
Rattus norvegicus [10] = assay: Anti-colitis activity against TNBS-induced rat model of colitis assessed as increase in colon length at 1 to 10 mg/kg, po administered for 5 days and measured on day 5; format: functional, organism-based; details: dose 1-10 mg/kg, time 5.0 day; procedure, shortened: as §1
Rattus norvegicus [11] = assay: Anti-colitis activity against TNBS-induced rat model of colitis assessed as decrease in congestion at 1 mg/kg, po administered for 5 days and measured on day 5; format: functional, organism-based; details: time 5.0 day; procedure, shortened: as §1
Rattus norvegicus [12] = assay: Anti-colitis activity against TNBS-induced rat model of colitis assessed as increase in body weight at 1 mg/kg, po administered for 5 days and measured on day 5; details: time 5.0 day
Rattus norvegicus [13] = assay: Anti-colitis activity against TNBS-induced rat model of colitis assessed as decrease in adhesion at 1 mg/kg, po administered for 5 days and measured on day 5; format: functional, organism-based; details: time 5.0 day; procedure, shortened: as §1
Rattus norvegicus [14] = assay: Anti-colitis activity against TNBS-induced rat model of colitis assessed as decrease in MPO level in colon at 1 mg/kg, po administered for 5 days and measured on day 5; format: functional, organism-based; details: time 5.0 day; procedure, shortened: as §1
Rattus norvegicus [15] = assay: Anti-colitis activity against TNBS-induced rat model of colitis assessed as increase in colon weight at 1 mg/kg, po administered for 5 days and measured on day 5; format: functional, organism-based; details: time 5.0 day; procedure, shortened: as §1
Rattus norvegicus [16] = assay: Anti-colitis activity against TNBS-induced rat model of colitis assessed as increase in body weight at 1 mg/kg, po administered for 5 days and measured on day 5; format: functional, organism-based; details: time 5.0 day; procedure, shortened: as §1
Rattus norvegicus [17] = assay: Anti-colitis activity against TNBS-induced rat model of colitis assessed as increase in colon weight at 300 mg/kg, po administered for 5 days and measured on day 5; format: functional, organism-based; details: time 5.0 day; procedure, shortened: as §1
Rattus norvegicus [18] = assay: Anti-colitis activity against TNBS-induced rat model of colitis assessed as decrease in congestion at 300 mg/kg, po administered for 5 days and measured on day 5; format: functional, organism-based; details: time 5.0 day; procedure, shortened: as §1
Rattus norvegicus [19] = assay: Anti-colitis activity against TNBS-induced rat model of colitis assessed as decrease in adhesion at 300 mg/kg, po administered for 5 days and measured on day 5; format: functional, organism-based; details: time 5.0 day; procedure, shortened: as §1
Rattus norvegicus [20] = assay: Anti-colitis activity against TNBS-induced rat model of colitis assessed as increase in body weight at 300 mg/kg, po administered for 5 days and measured on day 5; format: functional, organism-based; details: time 5.0 day; procedure, shortened: as §1
Rattus norvegicus [21] = assay: Anti-colitis activity against TNBS-induced rat model of colitis assessed as decrease in MPO level in colon at 300 mg/kg, po administered for 5 days and measured on day 5; format: functional, organism-based; details: time 5.0 day; procedure, shortened: as §1
Rattus norvegicus [22] = assay: Anti-colitis activity against TNBS-induced rat model of colitis assessed as increase in colon length at 300 mg/kg, po administered for 5 days and measured on day 5; format: functional, organism-based; details: time 5.0 day; procedure, shortened: as §1

Compound	inhibition at 1 µM [1]	inhibition at 1 µM [2]	other results
C[C@@H]1CCN(C(=O)CC#N)C[C@@H]1N(C)c1ncnc2[nH]ccc12 [TOFACITINIB]	58.6%	49.1%	
Nc1ccc(O)c(C(=O)O)c1 [MESALAMINE]			inhibition at 1000 µM [3]: 9.9%; inhibition at 1000 µM [4]: 1.7%
CCCC(=O)Nc1nc(C)c(O)c(C)c1C	17.5%	10%	
Cc1nc(NC(=O)/C=C/c2ccccc2)c(C)c(C)c1O	14.2%	25.2%	
CC(=O)Nc1nc(C)c(O)c(C)c1C	47.2%	56%	Activity (Rattus norvegicus [5]): Dose-Dependent Effect; Activity (Rattus norvegicus [6]): Active; Activity (Rattus norvegicus [7]): Active; Activity (Rattus norvegicus [8]): Active; Activity (Rattus norvegicus [9]): Active; Activity (Rattus norvegicus [10]): Active
Cc1nc(NC(=O)Cc2ccccc2)c(C)c(C)c1O	50.2%	56.6%	
Cc1nc(NC(=O)C(C)(C)C)c(C)c(C)c1O	21.1%		
CCCCCCCCCCCCCCCC(=O)Nc1nc(C)c(O)c(C)c1C	17.4%	31.7%	
Cc1nc(NC(=O)CC(C)CC(C)(C)C)c(C)c(C)c1O (stereo not drawn)	46.3%		
Cc1nc(NC(=O)Cc2cccc(Br)c2)c(C)c(C)c1O	9.2%	6.2%	
CCCCCCCC(=O)Nc1nc(C)c(O)c(C)c1C	54.8%	61.5%	
Cc1nc(NC(=O)CCc2ccccc2)c(C)c(C)c1O	69.6%		Activity (Rattus norvegicus [11]): Active; Activity (Rattus norvegicus [12]): Active; Activity (Rattus norvegicus [13]): Active; Activity (Rattus norvegicus [14]): Active; Activity (Rattus norvegicus [15]): Active; Activity (Rattus norvegicus [16]): Active
O=C(O)c1cc(/N=N/c2ccc(S(=O)(=O)Nc3ccccn3)cc2)ccc1O			Activity (Rattus norvegicus [17]): Active; Activity (Rattus norvegicus [18]): Active; Activity (Rattus norvegicus [19]): Active; Activity (Rattus norvegicus [20]): Active; Activity (Rattus norvegicus [21]): Active; Activity (Rattus norvegicus [22]): Active
Cc1nc(NC(=O)CCc2ccccc2Br)c(C)c(C)c1O	22%	35.3%	
Cc1nc(NC(=O)CCCCl)c(C)c(C)c1O	17.8%		
CC(=O)OCC(=O)Nc1nc(C)c(O)c(C)c1C	9.7%	6.8%	
Cc1nc(NC(=O)CCc2ccc(Cl)cc2Cl)c(C)c(C)c1O	35.9%	41.5%	
Cc1ccccc1CCC(=O)Nc1nc(C)c(O)c(C)c1C	12.9%	20.2%	
Cc1nc(NC(=O)Cc2ccc(F)cc2)c(C)c(C)c1O	18.1%	7.2%	
Cc1nc(NC(=O)C2CCCC2)c(C)c(C)c1O	34.8%		
Cc1nc(NC(=O)C2CCCCC2)c(C)c(C)c1O	56.7%		
Cc1nc(NC(=O)CC(C)C)c(C)c(C)c1O	48%	52.3%	
Cc1nc(NC(=O)C(C)C)c(C)c(C)c1O	53.9%	64.2%	
Cc1nc(NC(=O)CCc2ccccc2F)c(C)c(C)c1O	18%	13.9%	
Cc1nc(NC(=O)C(Cl)c2ccccc2)c(C)c(C)c1O (stereo not drawn)	22.5%	36.6%	
Cc1nc(NC(=O)C(Cl)Cl)c(C)c(C)c1O	52.7%		
CCCCCCCCCCCC(=O)Nc1nc(C)c(O)c(C)c1C	44.3%		
Cc1nc(NC(=O)COc2ccccc2)c(C)c(C)c1O	11.4%	10.8%	
Cc1nc(NC(=O)CCc2ccc(Cl)cc2)c(C)c(C)c1O	20.8%	30.6%	
C=CCC(=O)Nc1nc(C)c(O)c(C)c1C	21.3%	31.9%	
